Bioassay records (PubChem BioAssay)
In the library only some 1.2% were active in any assay of this set; here they are far more common.
PfG6PD inh – PfG6PD (Plasmodium falciparum) enzyme inhibition | PfGluPho enzyme, NADPH resazurin-diaphorase fluorescence | inhibition, % at 20 µM | 350,000 tested, 0.78% active;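 active means inhibition reaching at least a set limit at 20 µM in the primary screen, cut at about 59% in these data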;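 further: 0% = DMSO wells with substrate and 100% = DMSO wells lacking glucose-6-phosphate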
Diaphorase inh – inhibits diaphorase or chemically oxidizes, flagging diaphorase assay artifacts | diaphorase resazurin-to-resorufin fluorescence, NADH, 16 min; bacterial (C. kluyveri) enzyme, not human | inhibition, % at 20 µM | 190,000 tested, 0.69% active | AID 1217;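 active means primary screen inhibition at 20 µM above a set limit, cut at about 50% in these data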;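 further: plate controls were DMSO with full reaction for no effect and wells lacking NADH for full effect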
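Detection: fluorescence of resorufin formed from resazurin, Ex 544/Em 590 nm; test system: Clostridium kluyveri diaphorase enzyme; amount: 0.14 U/mL diaphorase, enzyme working solution; times: 16-min room-temperature incubation before reading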
TbHK1 inh – blocks Trypanosoma brucei hexokinase 1 activity. recombinant TbHK1, G6PDH-coupled NADH A340. inhibition, % at 10 µM. 220,000 tested, 0.11% active. AID 1430;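 active means inhibition of 50% or more in the single-dose primary screen; inactive means inhibition below 50%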
HKDC1 inhibitor – HKDC1 (human) hexokinase inhibition. Q2TB90. recombinant HKDC1, G6PDH/diaphorase resazurin coupled fluorescence. inhibition, % at 20 µM. 340,000 tested, 0.16% active. AID 493160;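 active means inhibition above about 35% when tested at 20 µM, limit read from the data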;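 further: plate controls were DMSO wells with enzyme for no effect and DMSO wells lacking enzyme for full effect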
Target sequence (Q2TB90 whole entry, looked up): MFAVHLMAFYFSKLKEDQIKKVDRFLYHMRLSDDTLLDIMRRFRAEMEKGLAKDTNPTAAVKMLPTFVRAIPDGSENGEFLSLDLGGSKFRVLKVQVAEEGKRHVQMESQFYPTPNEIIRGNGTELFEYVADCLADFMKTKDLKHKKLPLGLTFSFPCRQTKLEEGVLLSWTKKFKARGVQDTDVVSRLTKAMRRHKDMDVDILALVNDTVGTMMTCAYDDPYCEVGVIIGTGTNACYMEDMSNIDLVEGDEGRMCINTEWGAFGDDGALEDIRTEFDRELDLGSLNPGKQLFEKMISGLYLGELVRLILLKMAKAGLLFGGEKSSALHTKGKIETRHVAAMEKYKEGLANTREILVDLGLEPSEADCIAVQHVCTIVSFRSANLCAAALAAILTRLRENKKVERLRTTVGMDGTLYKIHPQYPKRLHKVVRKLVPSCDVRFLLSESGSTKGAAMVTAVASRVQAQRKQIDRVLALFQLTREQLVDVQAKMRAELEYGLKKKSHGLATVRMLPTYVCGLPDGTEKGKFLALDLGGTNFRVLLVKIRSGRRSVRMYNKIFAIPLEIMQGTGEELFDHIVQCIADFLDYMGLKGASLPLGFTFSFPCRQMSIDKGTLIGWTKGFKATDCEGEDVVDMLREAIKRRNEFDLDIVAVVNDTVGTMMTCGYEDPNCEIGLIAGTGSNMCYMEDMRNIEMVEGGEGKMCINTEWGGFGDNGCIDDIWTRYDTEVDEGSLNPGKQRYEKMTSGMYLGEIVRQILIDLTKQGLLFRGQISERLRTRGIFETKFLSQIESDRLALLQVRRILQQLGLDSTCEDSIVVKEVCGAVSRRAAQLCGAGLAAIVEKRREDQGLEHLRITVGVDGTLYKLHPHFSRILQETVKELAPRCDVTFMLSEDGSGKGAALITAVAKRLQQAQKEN
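Test system: recombinant HKDC1 (HK5) hexokinase enzyme, produced in-house / Doses: 20 µM test compound, 1% DMSO / Timing: 90 min, room temperature / Detection: G6PDH/diaphorase-coupled fluorescence, 1 mM NADP, 100 µM resazurin, 525/613 nm / Control set: DMSO wells with and without enzyme mix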
G6PDH CS – L. mesenteroides G6PDH inhibition counter-screen; Purified L. mesenteroides G6PDH, diaphorase/resazurin coupled fluorescence, 45 min; inhibition, % at 5 µM; 200,000 tested, 0.12% active; in the data active means inhibition above about 50%
* = called active by the depositor; x = no result given.

SMILES | PfG6PD inh | Diaphorase inh | TbHK1 inh | HKDC1 inhibitor | G6PDH CS
Cc1ccc(/C=C2\SC(=S)N(/N=C/c3cc([N+](=O)[O-])ccc3O)C2=O)o1 | 51.2 | 62.9* | 44.3 | -11.8 | 12.1
CC(C)(C)OC(=O)[C@H](Cc1ccccc1)NC(=O)c1nc[nH]c1C(=O)NC1CCN(C(=O)OC(C)(C)C)CC1 | 29.3 | 51.8* | -12.1 | -0.3 | 13.5
CC(=O)c1c(C)[nH]c(C(=O)OCC(=O)c2ccc3c(c2)NC(=O)CO3)c1C | 9.2 | x | x | -2.1 | x
O=C(O)CN(c1cccc(C(F)(F)F)c1)S(=O)(=O)c1ccccc1 | 1.2 | 14.2 | -8.8 | -4.5 | 7.5
Cc1ccc(OCCCC(=O)NCc2ccco2)c(C)c1 | x | 5.6 | 2.5 | x | 5.9
Brc1ccc(C2Nc3cccc4cccc(c34)N2)o1 | 53.8 | 85.1* | -20.9 | 12.4 | 36.5
COc1cc(C(Nc2ccccn2)c2ccc3ccc(C)nc3c2O)cc(OC)c1O (stereo not drawn) | 58.6 | 62.8* | -3.8 | 8.1 | 60.6*
NC(=O)C1CCCN1Cc1ccc2c(c1)OCO2 (stereo not drawn) | -11.1 | x | x | 3.1 | x
CN(CC(=O)Nc1ccccc1Cl)C(=O)COC(=O)/C=C/c1cccs1 | 0.0 | x | x | -5.1 | x
Cc1ccc(C(=O)COC(=O)[C@@H](NC(=O)c2ccco2)C(C)C)s1 | -13.9 | x | x | -3.2 | x
CN1CCC(=C2c3ccccc3C(O)c3ccccc32)CC1 (stereo not drawn) | -2.4 | x | -2.7 | -0.3 | x
COc1cc2c(cc1OC)C(c1ccccc1)N(S(C)(=O)=O)CC2 (stereo not drawn) | -0.5 | 81.5* | -2.6 | -11.3 | 2.3
Cc1ccc(S(=O)(=O)/N=C2\C=C(NS(=O)(=O)c3ccccc3)C(=O)c3ccccc32)cc1 | 13.6 | x | x | 28.7 | x
CNC(=S)N/N=C/c1ccc(-c2cccc(C(=O)O)c2)o1 | 4.1 | x | -78.7 | -5.2 | x
CN(CC(=O)Nc1ccc(F)c(F)c1F)C(=O)CCc1nc2sc3c(c2c(=O)[nH]1)CCCC3 | 3.6 | x | x | 3.6 | x
C#CCNC(=O)C1=C[C@@H](c2ccccc2)C[C@@H](OCc2ccc(CO)cc2)O1 | 10.8 | 56.5* | -11.0 | -4.7 | 7.6
Oc1ccc(-c2cnns2)c(O)c1 | 43.7 | 9.5 | 1.7 | 45.4* | 3.0
Cc1cc(-c2n[nH]c(=S)n2/N=C/c2ccc(Cl)c([N+](=O)[O-])c2)n[nH]1 | 17.6 | 23.2 | 2.7 | 2.4 | 6.0
O=[N+]([O-])c1c(NCCCO)cc(Sc2ccc(Cl)cc2)c2nonc12 | 22.0 | 54.1* | -29.4 | 13.9 | 11.3
CCOC(=O)c1c(C)c(C(=O)NCc2ccccn2)c(C)n1C | 0.2 | -5.7 | -0.7 | -0.3 | -0.6
CCCOc1ccc(/C=N/NC(=O)CN(c2ccc(OCC)cc2)S(C)(=O)=O)cc1 | 3.6 | x | -1.4 | 11.0 | x
Cc1ccc(-c2[nH]c(=S)[nH]c(=O)c2C#N)cc1 | -26.5 | 78.1* | -34.7 | -6.3 | 9.5
O=C(Nc1cccc(S(=O)(=O)Nc2ccccc2F)c1)c1ccco1 | 7.2 | x | x | -5.6 | x
O=C1c2c([N+](=O)[O-])cc([N+](=O)[O-])cc2S(=O)N1Cc1ccccc1 (stereo not drawn) | 62.5* | 8.7 | 5.9 | 3.6 | 9.9
Cc1cc(C2=CC(=O)C[C@H](c3ccc4c(c3)OCO4)C2)ccc1F | 0.2 | x | x | 0.2 | x
SMILES | PfG6PD inh | Diaphorase inh | TbHK1 inh | HKDC1 inhibitor | G6PDH CS
FC(F)Oc1cccc(NC(=S)N2CCN(c3ccccn3)CC2)c1 | 39.6 | 69.6* | 0.6 | -6.2 | 0.5
S=C(Nc1ccc2nsnc2c1)N1CCCCCC1 | 3.8 | x | -14.2 | 4.6 | 59.6*
NC(CO)C(=O)NNCc1ccc(O)c(O)c1O (stereo not drawn) | 55.4 | 73.6* | 1.8 | 15.3 | 31.4
NC(=O)C1=C[C@@H](c2ccc(C(F)(F)F)cc2)C[C@@H](OCc2ccc(CO)cc2)O1 | -5.9 | 52.5* | -11.0 | 4.9 | 14.3
Cc1ccc(NC2=CC(=O)C(=O)c3ccccc32)cc1 | 15.2 | 19.9 | -9.3 | 26.8 | 46.3
CC1(c2ccccc2)NC(=O)N(CC(=O)Nc2nc(-c3ccccn3)cs2)C1=O (stereo not drawn) | 33.6 | x | x | -0.7 | x
Nc1c(C(=O)Nc2ccccc2)sc2nc3c(c(-c4ccco4)c12)CCC3 | 7.0 | 69.1* | -6.0 | 6.7 | 1.9
Oc1ccc(-c2csc(-c3ccccc3)n2)cc1O | 1.4 | 71.3* | 2.6 | 3.7 | 19.4
Cc1cc(-c2n[nH]c(=S)n2/N=C/c2cc([N+](=O)[O-])ccc2Cl)n[nH]1 | 46.1 | 50.4* | 16.0 | -1.0 | 10.5
O=C(NNC(=O)c1cc(O)c(O)c(O)c1)NC1CCCCC1 | 7.8 | 50.5* | 4.6 | -8.9 | 14.8
Cc1ccc(C(=O)NC(=S)NNC(=O)CC#N)cc1 | 1.2 | 57.4* | -4.8 | -16.0 | 8.8
O=C1COc2ccc(C(=O)COC(=O)/C=C/c3ccc(Br)o3)cc2N1 | 10.7 | x | x | 21.1 | x
S=c1[nH]ncn1/N=C/c1ccccc1 | 27.7 | 60.3* | 37.5 | 3.9 | 1.2
COc1ccc(NC(=O)Cn2cccc2)c(OC)c1 | -11.7 | 74.4* | -0.2 | -10.2 | 2.9
O=C(O)CC1S/C(=N/N=C/c2ccc(-c3ccccc3[N+](=O)[O-])o2)NC1=O (stereo not drawn) | -3.2 | 52.3* | -67.3 | 11.3 | 12.3
CC(Sc1nc2cc([N+](=O)[O-])ccc2n1-c1ccc(F)cc1)C(=O)NCc1ccc2c(c1)OCO2 (stereo not drawn) | 56.7 | 27.7 | -1.8 | 1.3 | 10.1
COc1ccc(S(=O)(=O)N2CCCCC2)cc1NC(=O)Cc1ccc(Br)cc1 | -1.8 | x | x | -3.7 | x
Cc1occc1-c1nnc(SCC(=O)Nc2ccccc2)n1C | -9.9 | 77.9* | -9.4 | 0.9 | 5.8
CCOC1=C/C(=C/c2c(N)n3nc(-c4ccccc4)sc3nc2=O)C=CC1=O | -14.8 | 69.4* | -18.2 | 8.6 | 15.2
CC1CCN(C(=O)CCC(=O)Nc2ccc([N+](=O)[O-])cc2)CC1 | 5.0 | x | x | x | x
Cc1ccc(NC(=O)C2CC(=O)Nc3nncn32)cc1 (stereo not drawn) | 6.4 | -1.6 | -6.2 | -8.3 | 2.2
CCOCCCNC(=O)C(NC(=O)c1ccc(NC(C)=O)cc1)c1ccc(C)cc1 (stereo not drawn) | -0.6 | 11.5 | -4.4 | 2.6 | 15.1
N#CC1(NC(=O)COC(=O)c2cc(O)c3ccccc3c2O)CCCCC1 | 58.7 | x | x | 49.7* | x
CCC1S/C(=N/C(=O)NC2CCCCC2)NC1=O (stereo not drawn) | -6.5 | 2.8 | 9.5 | -2.3 | 0.3
CSC(=S)N/N=C/c1ccccc1 | 0.6 | 73.2* | -28.5 | -7.4 | 2.6
COc1ccccc1CNC(=O)N1CCN(c2ccccc2Cl)CC1 | 3.8 | x | x | -4.9 | x
O=[N+]([O-])c1ccc(COc2cccc3cccnc23)cc1 | 31.2 | x | x | 0.9 | x
